# In ChEMBL document CHEMBL1128644, “(+/-)-(N-alkylamino)benzazepine analogs: novel dopamine D1 receptor antagonists” (J Med Chem, 1995):
# Assays:
# D(2) dopamine receptor = D(2) dopamine receptor (Rattus norvegicus, UniProt P61169); assay: Binding affinity against Dopamine receptor D2 from rat striatal membranes, using [3H]sulpiride as radioligand.
# How it was run: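 Rat (male Sprague–Dawley, 200–250 g) caudate putamen membranes, freshly prepared in 50 mM Tris pH 7.4 and washed by centrifugation. Incubation with 3 nM [³H]sulpiride (final) for 30 min at 37 °C, in triplicate. Nonspecific binding defined with 10 μM sulpiride. Filtration, scintillation counting, Ki by LIGAND; at least three determinations.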
# D(1A) dopamine receptor = D(1A) dopamine receptor (Rattus norvegicus, UniProt P18901)
# Sequence of D(1A) dopamine receptor (P18901 whole entry): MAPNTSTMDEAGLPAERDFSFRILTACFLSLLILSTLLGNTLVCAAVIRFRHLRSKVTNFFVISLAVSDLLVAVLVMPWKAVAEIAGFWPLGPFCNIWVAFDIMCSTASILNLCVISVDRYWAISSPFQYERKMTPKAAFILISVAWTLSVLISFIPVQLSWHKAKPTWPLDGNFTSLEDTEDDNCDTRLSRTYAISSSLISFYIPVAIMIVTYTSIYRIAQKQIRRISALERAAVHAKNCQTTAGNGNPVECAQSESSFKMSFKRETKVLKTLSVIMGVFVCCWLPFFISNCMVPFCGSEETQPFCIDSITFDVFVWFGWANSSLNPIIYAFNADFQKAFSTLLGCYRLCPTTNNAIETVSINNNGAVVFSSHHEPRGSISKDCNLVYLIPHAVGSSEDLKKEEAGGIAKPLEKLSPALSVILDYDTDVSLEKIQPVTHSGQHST
# Sequence of D(2) dopamine receptor (P61169 whole entry): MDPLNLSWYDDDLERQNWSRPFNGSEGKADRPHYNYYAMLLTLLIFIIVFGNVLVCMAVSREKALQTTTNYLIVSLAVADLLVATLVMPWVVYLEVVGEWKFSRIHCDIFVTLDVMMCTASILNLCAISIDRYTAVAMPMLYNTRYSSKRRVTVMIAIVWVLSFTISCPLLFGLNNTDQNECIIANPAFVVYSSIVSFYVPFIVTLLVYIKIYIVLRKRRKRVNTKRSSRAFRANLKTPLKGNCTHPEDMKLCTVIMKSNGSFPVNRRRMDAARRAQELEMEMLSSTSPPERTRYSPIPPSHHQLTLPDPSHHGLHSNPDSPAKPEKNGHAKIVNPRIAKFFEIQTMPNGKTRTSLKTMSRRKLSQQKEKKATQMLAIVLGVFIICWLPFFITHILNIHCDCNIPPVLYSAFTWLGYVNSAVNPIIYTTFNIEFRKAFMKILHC
SMILES,Ki (D(2) dopamine receptor) [nM],Ki (D(1A) dopamine receptor) [nM]
NCCCC(=O)N1CCc2cc(Cl)c(O)cc2C(c2ccccc2)C1 (centres undefined),7410,607
BC#N.CN(C)CCCCCCN1CCc2cc(Cl)c(O)cc2C(c2ccccc2)C1 (centres undefined),–,142
NCCCCCCN1CCc2cc(Cl)c(O)cc2C(c2ccccc2)C1 (centres undefined),2490,321
CNCCCCCCN1CCc2cc(Cl)c(O)cc2C(c2ccccc2)C1 (centres undefined),3570,75.7
CN(C)CCCCCCN1CCc2cc(Cl)c(O)cc2C(c2ccccc2)C1 (centres undefined),3450,49.3
CCCCN1CCc2cc(Cl)c(O)cc2C(c2ccccc2)C1 (centres undefined),2360,634
O=CNCCCCCCN1CCc2cc(Cl)c(O)cc2C(c2ccccc2)C1 (centres undefined),2030,553
NCCCCN1CCc2cc(Cl)c(O)cc2C(c2ccccc2)C1 (centres undefined),4280,75
CNCCCCN1CCc2cc(Cl)c(O)cc2C(c2ccccc2)C1 (centres undefined),> 10000,106

# Other lines, results leading:
Ki (D(2) dopamine receptor) [nM],Ki (D(1A) dopamine receptor) [nM],SMILES
9150,> 10000,COc1cc2c(cc1Cl)CCN(CCCCN(C)C)CC2c1ccccc1 (centres undefined)
> 10000,4820,CN(C)CCCCN1CCc2cc(O)c(O)cc2C(c2ccccc2)C1 (centres undefined)
2490,> 10000,COc1cc2c(cc1Br)CCN(CCCCN(C)C)CC2c1ccccc1 (centres undefined)
> 10000,> 10000,COc1cc2c(cc1OC)C(c1ccccc1)CN(CCCCN(C)C)CC2 (centres undefined)
4130,811,CN(C)CCCCN1CCc2cc(Cl)c(O)cc2C(c2ccccc2)C1 (centres undefined)
> 10000,1490,CN(C)CCCCN1CCc2cc(Br)c(O)cc2C(c2ccccc2)C1 (centres undefined)
